# Rows were chosen to be rich in hits. Some 1.6% of all compounds tested hit in one or more screens of this group.
# RAD52 inh – blocks human RAD52 DNA annealing; inhibition, % at 18.7 µM; recombinant RAD52 DNA annealing, FRET fluorescence; P43351; 0.46% of 360,000 active;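 active means every replicate showing at least 50% inhibition; inconclusive means mean inhibition at least 50% but not in every replicate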
# DNA FID counter – displaces DNA intercalator in HCV helicase counter-screen; DNA fluorescent intercalator displacement, fluorescence; inhibition, % at 7.9 µM; 0.17% of 290,000 active; AID 1845; in the data active means inhibition above about 37%;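 further: 0% = vehicle and 100% = reference compound; higher means more ethidium bromide displaced from hairpin DNA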
# Apaf-1 inh – human Apaf-1 inhibition; reconstituted apoptosome caspase-3 activity, DEVD-Rh110 fluorescence; inhibition, % at 20 µM; 0.71% of 330,000 active; O14727; active means inhibition of at least 40% at 20 µM;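 further: plate controls were DMSO wells for no effect and DEVD-CHO caspase inhibitor wells for full effect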
#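 Material: reconstituted apoptosome with Apaf-1, cytochrome c, caspase-9, procaspase-3, dATP. Technique: Rh110 fluorescence intensity. Buffer or medium: pH 7.5 Hepes buffer with CHAPS, BSA, DTT. Times: 30 min plus 50 min, RT.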
# Neddylation inh – inhibitors of human cullin neddylation; TR-FRET cullin neddylation, biochemical; calls only at 25 µM; 0.58% of 360,000 active; in the data active means inhibition above about 36%
# RAD54 branch – RAD54 (human) branch migration inhibition; Q92698; RAD54 Holliday junction branch migration, FAM/BHQ fluorescence; inhibition, % at 10.4 µM; 0.14% of 360,000 active;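 active means mean normalized replicate activity at least 40 and at least half of replicates scoring 40 or more; inconclusive means only one of the two criteria met; inactive means mean below 40 and under half of replicates reaching 40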;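 further: 0% = median of neutral control wells and 100% = median of positive control wells; inhibitors cause a drop in the FAM fluorescence signal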
# Target sequence (Q92698 whole entry, looked up): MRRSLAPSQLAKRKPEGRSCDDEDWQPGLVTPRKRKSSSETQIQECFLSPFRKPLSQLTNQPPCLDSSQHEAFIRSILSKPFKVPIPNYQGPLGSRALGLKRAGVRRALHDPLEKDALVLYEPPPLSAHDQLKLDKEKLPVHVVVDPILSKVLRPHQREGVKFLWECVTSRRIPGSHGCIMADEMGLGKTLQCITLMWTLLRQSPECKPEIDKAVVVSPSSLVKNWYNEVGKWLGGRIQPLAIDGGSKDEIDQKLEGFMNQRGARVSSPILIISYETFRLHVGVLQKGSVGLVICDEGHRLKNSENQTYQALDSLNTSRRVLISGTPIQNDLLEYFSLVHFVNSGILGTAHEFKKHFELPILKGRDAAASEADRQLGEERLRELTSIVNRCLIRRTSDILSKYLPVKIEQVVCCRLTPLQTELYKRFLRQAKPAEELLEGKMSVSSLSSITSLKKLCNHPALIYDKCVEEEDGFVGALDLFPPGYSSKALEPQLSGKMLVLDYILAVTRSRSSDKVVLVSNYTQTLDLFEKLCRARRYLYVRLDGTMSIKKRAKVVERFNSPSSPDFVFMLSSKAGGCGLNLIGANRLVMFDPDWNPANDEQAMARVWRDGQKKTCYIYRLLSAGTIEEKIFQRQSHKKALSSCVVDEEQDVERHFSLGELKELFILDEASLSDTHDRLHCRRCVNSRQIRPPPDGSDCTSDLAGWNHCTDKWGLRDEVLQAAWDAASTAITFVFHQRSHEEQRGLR
# UBC13 inh – inhibitors of human UBC13 polyubiquitin chain formation | TR-FRET | inhibition, % at 20 µM | AID 485273 | P61088 | 0.47% of 330,000 active; in the data active means inhibition above about 45%, passing the limit was not always enough; inconclusive means no clear call, values can overlap the other calls
# Rad54 DNA ctr – binds DNA, flagging false Rad54 inhibitor hits; shares compounds with RAD54 branch; Acridine orange-DNA displacement, fluorescence polarization, 20 min; AC50, µM (top dose mostly 35 µM), for the others: at the highest dose activity change, negative = DNA binding; 8% of 460 active;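 active means signal drop giving an AC50 within twice the top valid tested concentration of each sample, actives reach about 35 µM in these data; inactive means activity opposite to expected, plus the rest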;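 further: polarization loss reports compound binding to salmon sperm DNA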
# Neddyl inh conf – confirmation of human cullin neddylation inhibitors; shares compounds with Neddylation inh; TR-FRET cullin neddylation biochemical assay; calls only at 25 µM; 13% of 1,800 active; AID 652217; in the data active means inhibition above about 40%;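 further: neddylation substrate is the cullin 1 ring ligase complex with SKP2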
# RAD52 DNA ctr – counter-screen for RAD52 inhibitors: DNA binding compounds | Salmon sperm DNA/acridine orange FP displacement | 8% of 1,000 active | AID 652128 | shares compounds with RAD52 inh | AC50, µM;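 active means fitted half-maximal concentration for signal loss at or below twice the highest dose tested, in every separate run, actives reach about 64 µM in these data; inconclusive means runs disagree, or flat partial signal loss, or poor fit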
# Active calls of the source: *; i = inactive; ? = inconclusive; . = no result given; + = active, no number.
SMILES,RAD52 inh,DNA FID counter,Apaf-1 inh,Neddylation inh,RAD54 branch,UBC13 inh,Rad54 DNA ctr,RAD52 DNA ctr,others
Cc1ccc(S(=O)(=O)NCCCNS(=O)(=O)c2ccccc2[N+](=O)[O-])cc1,1,-7,8,i,?,0,-20%,.,
CO[C@@H]1CN(C)C(=O)c2cc(NC(=O)C3CCCCC3)ccc2OC[C@H](C)N(Cc2nccs2)C[C@@H]1C,3,.,.,.,-1,.,.,.,
COc1cc(Nc2c3ccccc3nc3ccccc23)cc(OC)c1OC,55*,33,19,i,76*,-108,-13%,i,
C[C@H]1CN([C@@H](C)CO)C(=O)c2cc(C#CC3CCCCC3)cnc2O[C@H]1CN(C)C(=O)Nc1ccccc1,0,.,.,.,5,.,.,.,
CCCNC(=O)N1CC2(C1)CN(Cc1ccccc1)[C@@H](CO)c1[nH]c3cc(OC)ccc3c12,-33,.,.,.,.,.,.,.,
COc1ccc2c3c(n(C)c2c1)[C@@H](CO)N(C(=O)C1CCCC1)CC31CCN(C(=O)CC2CC2)CC1,4,.,.,.,.,.,.,.,
CN(C)CCNC(=O)c1cccc(-c2cnc3c(NC=O)cc(-c4cccc(F)c4)cn23)c1,91*,.,.,i,?,.,-3%,i,
Cc1noc(C)c1S(=O)(=O)Nc1ccc2c(c1)C(=O)N([C@@H](C)CO)C[C@H](C)[C@@H](CN(C)Cc1ccc(C(F)(F)F)cc1)OCCCC[C@@H](C)O2,24,.,.,.,-1,.,.,.,
COc1ccc(-c2oc3ncnc(NCCCN(C)C)c3c2-c2ccc(OC)cc2)cc1,85*,19,21,.,75*,10,17%,i,
CO[C@H]1CN(C)C(=O)c2ccc(NC(=O)C3CCC3)cc2OC[C@H](C)N(C(=O)CN(C)C)C[C@@H]1C,4,.,.,.,.,.,.,.,
CO[C@H]1CN(C)C(=O)c2cc(NC(=O)Nc3ccccc3F)ccc2OC[C@H](C)N(CCC(F)(F)F)C[C@@H]1C,-23,.,.,.,10,.,.,.,
O=C(NC1CCCC1)N1CC2(C1)[C@@H](c1ccccc1)[C@@H](CO)N2CC1CCCC1,3,.,.,.,.,.,.,.,
COC(=O)c1c(NC(=O)c2ccc(S(=O)(=O)N3CC(C)OC(C)C3)cc2)sc2c1CCN(C)C2 (stereo not drawn),51*,.,.,i,50*,.,16%,i,
Cc1ccc(-c2cnc3c(c2)C(=O)N([C@@H](C)CO)C[C@@H](C)[C@H](CN(C)CC2CCCC2)O3)cc1,0,.,.,.,10,.,.,.,
COc1ccc(CN(C)C[C@H]2OCCCC[C@H](C)Oc3ccc(NC(=O)Nc4ccc5c(c4)OCO5)cc3C(=O)N([C@H](C)CO)C[C@H]2C)cc1,8,.,.,.,-6,.,.,.,
COc1ccc(-c2cc(NC=O)c3ncc(-c4cccc(C(=O)NCCN(C)C)c4)n3c2)cc1,90*,.,.,i,69*,.,17%,i,
CN(C)C(=O)C[C@H]1C[C@H]2c3cc(NC(=O)Nc4ccccc4)ccc3O[C@H]2[C@H](CO)O1,.,.,.,.,-7,.,.,.,
C[C@@H]1CCCCO[C@H](CN(C)C(=O)NC2CCCCC2)[C@@H](C)CN([C@H](C)CO)C(=O)c2cc(N(C)C)ccc2O1,-3,.,.,.,-5,.,.,.,
COc1ccc(Nc2c3ccccc3nc3ccccc23)cc1,73*,26,4,i,101*,-54,27µM*,11µM*,
C[C@@H]1CCCCO[C@@H](CN(C)Cc2ccc(Cl)c(Cl)c2)[C@H](C)CN([C@H](C)CO)C(=O)c2cc(NS(C)(=O)=O)ccc2O1,11,.,.,.,4,.,.,.,
COc1ccc2c(c1)c1ncn(CCN3CCCCC3)c(=O)c1n2C,.,19,6,.,52*,14,15%,.,
COC(=O)c1c(NC(=O)c2ccco2)sc2c1CCN(C(C)C)C2,31,12,2,i,62*,-1,-9%,.,
c1ccc2c(NCCc3c[nH]c4ccccc34)c3ccccc3nc2c1,97*,21,6,i,93*,36,36µM*,41µM*,
Nc1cc2c3c(cccc3c1)C(=O)N(CCN1CCCC1)C2=O,3,33,.,i,90*,.,28µM*,.,
CC(=O)Nc1cc(-c2cccc(C(=O)NCCN(C)C)c2)cn2c(-c3ccc(S(C)(=O)=O)cc3)cnc12,92*,.,.,.,56*,.,-17%,i,
SMILES,RAD52 inh,DNA FID counter,Apaf-1 inh,Neddylation inh,RAD54 branch,UBC13 inh,Rad54 DNA ctr,RAD52 DNA ctr,others
COCC(=O)N1[C@H](CO)[C@@H](c2ccccc2)C12CN(C(=O)c1cccc(F)c1)C2,-7,.,.,.,.,.,.,.,
COc1ccc(-c2nc(C(=O)NCCCN3CCOCC3)cc3c2[nH]c2ccccc23)cc1OC,83*,28,33,.,94*,30,-21%,i,
O=C(O)c1ccc(/C=N\Nc2ccc(S(=O)(=O)N3CCOCC3)cc2[N+](=O)[O-])cc1,-3,-5,-20,i,-3,-76,.,.,
Cc1cc[n+](C2=C([O-])c3ccccc3C(=O)/C2=N\S(=O)(=O)c2cccs2)cc1C,-10,3,31,i,-4,-111,.,.,
CC(C)N1CCc2c(sc(NC(=O)c3ccc(C(=O)c4ccccc4)cc3)c2C(N)=O)C1,-66,32,21,i,51*,17,-9%,.,
COc1ccc(S(=O)(=O)N(C)C[C@H]2OCCCC[C@@H](C)Oc3ccc(NS(=O)(=O)c4c(C)noc4C)cc3C(=O)N([C@H](C)CO)C[C@H]2C)cc1,17,.,.,.,-4,.,.,.,
Cc1cccc(NC(=S)N(C)C)c1C,2,-3,-26,i,.,-1,.,.,
COc1ccc(CCNc2c3ccccc3nc3ccccc23)cc1OC,83*,10,-10,i,100*,-3,-12%,i,
COc1ccc(Nc2nc(N3CCCCC3)nc3ccccc23)c(OC)c1,.,15,28,+,55*,12,9%,.,
CN1CCc2[nH]c3ccc(C(=O)NN)cc3c2C1,.,7,-14,i,67*,8,3%,.,
COc1ccc(C#Cc2ccc3c(c2)[C@]2(C(=O)N3)[C@H](C(=O)N3CCN(c4ncccn4)CC3)[C@H]3C(=O)O[C@H](c4ccccc4)[C@H](c4ccccc4)N3[C@@H]2c2ccc(OCCO)cc2)cc1,-19,.,.,.,-2,.,.,.,
CC(=O)Nc1cc(-c2ccc(N3CCN(C)CC3)cc2)cn2c(-c3cccc(C(C)=O)c3)cnc12,70*,.,.,i,79*,.,-2%,i,
C=CCOC(=O)[C@H]1[C@@H]2C(=O)O[C@@H](c3ccccc3)[C@@H](c3ccccc3)N2[C@@H](c2ccc(OCCOC(=O)[C@@H]3C[C@@H]4C(=O)N[C@@H](CC(C)C)C(=O)N4[C@@H]3c3cccc(OCCO)c3)cc2)[C@]12C(=O)Nc1ccccc12,-9,.,.,.,.,.,.,.,
CN(C)CCCNc1nc2cc(-c3ccc4c(ccn4C)c3)sc2c(=O)n1C,96*,.,.,i,54*,.,0%,i,
CN(C)CCNC(=O)c1c(NC(=O)c2ccccc2)sc2c1CCCC2,53*,17,11,i,58*,18,-7%,i,
C[C@@H]1CCCCO[C@H](CN(C)C)[C@H](C)CN([C@H](C)CO)C(=O)c2cc(NS(=O)(=O)c3cccs3)ccc2O1,-14,.,.,.,-3,.,.,.,
COc1ccc(S(=O)(=O)N(C)C[C@H]2OCCCC[C@@H](C)Oc3ccc(NS(=O)(=O)c4cn(C)cn4)cc3C(=O)N([C@H](C)CO)C[C@H]2C)cc1,10,.,.,.,3,.,.,.,
C/C=C/c1ccc(C2[C@H]3CNC[C@@H]2N3Cc2nccs2)cc1 (stereo partly drawn),-6,.,.,.,.,.,.,.,
CCOC(=O)c1cnc2c(ccc3ccccc32)c1NCCCN(C)C,96*,81*,10,i,123*,23,-18%,?,
COc1ccc2nc3cc(Cl)ccc3c(Nc3cc(CN4CCCC4)c(O)c(CN4CCCC4)c3)c2n1,101*,103*,62*,i,124*,-88,3.7µM*,4µM*,

# Source: PubChem
